We go through nine compounds from ChEMBL document CHEMBL1157149, “Phosphonate-linked pyrrolo[2,1-c][1,4]benzodiazepine conjugates: synthesis, DNA-binding affinity and cytotoxicity” (2008).

Test [1] deals with T1, Type II restriction enzyme BamHI (Bacillus amyloliquefaciens) (UniProt P23940).
T1 sequence (whole entry): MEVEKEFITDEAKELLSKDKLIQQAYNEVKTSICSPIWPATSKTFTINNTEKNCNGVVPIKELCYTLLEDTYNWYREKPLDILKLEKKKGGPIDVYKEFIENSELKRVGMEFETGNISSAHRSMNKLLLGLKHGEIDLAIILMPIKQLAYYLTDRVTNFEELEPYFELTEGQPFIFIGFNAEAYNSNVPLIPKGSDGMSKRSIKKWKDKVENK
In words: Inhibition of BamH1 assessed as inhibition of pBR322 DNA cleavage. In outline: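 PBD stocks were 100 μM in DMSO. Plasmid pBR322 (500 ng, single BamHI site) was preincubated with compound in 16 μL for 16 h at 37 °C. BamHI (20 U) and its buffer were then added to 20 μL, and digestion ran 1 h at 37 °C. Cut and uncut forms were resolved on 1% agarose in TAE (80 V, 2 h) and stained with ethidium bromide.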

A further test has as its system DNA. The experiment in a line: Binding affinity to calf thymus DNA assessed as change in thermal stability at pH 7.0 after 18 hrs by thermal denaturation assay. The class given is nucleic-acid assay. As to conditions: Bos taurus. In a few lines:
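CT-DNA duplex at 100 µM (in phosphate) with ligand at 20 µM (1:5 ligand/DNA molar ratio) in 10 mM sodium phosphate, 1 mM EDTA, pH 7.00; compound added from concentrated MeOH solution. Incubated at 37 °C for 18 h. Absorbance at 260 nm followed while heating at 1 °C/min over 40–90 °C. Tm taken from dA260/dT derivative maxima; ΔTm relative to DNA alone.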

The next test has as its system A2780. In words: Cytotoxicity against human A2780 cells after 48 hrs by SRB method. The following applies: A2780, 48 h. For orientation: In SRB staining, fixed cells bind dye roughly in proportion to their protein.
A short description of test [2]: Cytotoxicity against human GURAV cells after 48 hrs by SRB method.
Another test relates to PC-3. The experiment in a line: Cytotoxicity against human PC3 cells after 48 hrs by SRB method. As to conditions: PC-3, 48 h.
For a further test, the system named is COLO 205. The experiment in a line: Cytotoxicity against human Colo205 cells after 48 hrs by SRB method. As to conditions: COLO 205, 48 h.
The test system of the next test is MCF7. In words: Cytotoxicity against human MCF7 cells after 48 hrs by SRB method. As to conditions: MCF7, 48 h.
A further test has as its system SiHa. In words: Cytotoxicity against human SiHa cells after 48 hrs by SRB method.
Test [3] in a line: Cytotoxicity against human DWD cells after 48 hrs by SRB method.
A further test concerns KB. The experiment in a line: Cytotoxicity against human KB cells after 48 hrs by SRB method.
Test [4] is described as follows: Cytotoxicity against human melanoma cancer cells after 24 hrs by SRB method. As to conditions: Melanoma cell. The class given is functional.
Another test relates to MOLT-4. The experiment in a line: Cytotoxicity against human MOLT4 cells after 24 hrs by SRB method. The test is classed as functional. The following applies: MOLT-4, 24 h.
The test system of another test is K562. The experiment in a line: Cytotoxicity against human K562 cells after 48 hrs by SRB method. As to conditions: K562, 48 h.
Test [5] is described as follows: Cytotoxicity against human colon cancer cells after 24 hrs by SRB method. The class given is functional. The following applies: Cancer cell lines.
In the next test the test system is A549. The experiment in a line: Cytotoxicity against human A549 cells after 48 hrs by SRB method. The following applies: A549, 48 h.
Test [6] is described as follows: Cytotoxicity against human CNS cancer cells after 48 hrs by SRB method. As to conditions: Cancer cell lines.
Test [7] in a line: Cytotoxicity against human leukemia cells after 48 hrs by SRB method. The following applies: Leukemia cell.
Test [8] in a line: Cytotoxicity against human prostate cancer cells after 24 hrs by SRB method. The class given is functional. The following applies: Cancer cell lines.
Another test concerns SR. The experiment in a line: Cytotoxicity against human SR cells after 24 hrs by SRB method. The test is classed as functional.
The subject of the next test is HL-60. The experiment in a line: Cytotoxicity against human HL60 cells after 48 hrs by SRB method. As to conditions: HL-60, 48 h.
Test [9] in a line: Cytotoxicity against human renal cancer cells after 24 hrs by SRB method. The class given is functional. As to conditions: Cancer cell lines.
The nature of test [10]: Cytotoxicity against human lung cancer cells after 24 hrs by SRB method. The class given is functional. As to conditions: Cancer cell lines.
The test system of test [11] is CCRF-CEM. In words: Cytotoxicity against human CCRF-CEM cells after 48 hrs by SRB method. As to conditions: read-out: pLC50 (the source's name) (converted).
Test [12] deals with CCRF-CEM. In words: Cytotoxicity against human CCRF-CEM cells after 24 hrs by SRB method. The test is classed as functional.
A short description of test [13]: Cytotoxicity against human leukemia cells after 24 hrs by SRB method. The class given is functional. As to conditions: Leukemia cell, read-out: pTGI (converted).
A short description of test [14]: Cytotoxicity against human ovarian cancer cells after 24 hrs by SRB method. The test is classed as functional. The following applies: Cancer cell lines.
Test [15] is described as follows: Cytotoxicity against human breast cancer cells after 24 hrs by SRB method. The class given is functional. As to conditions: Cancer cell lines.
The test system of a further test is RPMI-8226. The experiment in a line: Cytotoxicity against human RPMI8226 cells after 24 hrs by SRB method. The test is classed as functional. As to conditions: RPMI-8226, 24 h.
Setting [16] is: read-out: pLC50 (the source's name) (converted).

Activity calls are given as the source filed them. The calls are words filed in the database; no cut-off is given here. Bounds are passed on as bounds.

In the case of `CCOP(=O)(CCCN1CCN(CCCOc2cc3c(cc2OC)C(=O)N2CCC[C@H]2C=N3)CC1)OCC`, the outcome in test [1] was Active. Moreover, the ΔTm in the test with DNA turned out to be 9.9 °C.
With `CCOP(=O)(CCCN1CCN(CCCCOc2cc3c(cc2OC)C(=O)N2CCC[C@H]2C=N3)CC1)OCC`, in the test on DNA, the ΔTm came out at 7.1 °C.
Turning to `COc1cc2c(cc1O)N=C[C@@H]1CCCN1C2=O`, in the test on DNA, the ΔTm amounted to 0.7 °C.
Take `CCOP(=O)(CCCN1CCN(CCCCCOc2cc3c(cc2OC)C(=O)N2CCC[C@H]2C=N3)CC1)OCC`: the GI50 in the test on A2780 is 2.02 µM; in test [2], 2.18 µM; with PC-3, 30.5 µM; with COLO 205 it was 2.39 µM; with MCF7, 2.21 µM; in the test on SiHa it was 2.46 µM. In [3], the GI50 is 0.18 µM. Further, the outcome in test [1] was Active. In the test with DNA, the ΔTm was determined as 10 °C.
As to `CCOP(=O)(CCCOc1cc2c(cc1OC)C(=O)N1CCC[C@H]1C=N2)OCC`, the GI50 worked out at 2.11 µM in the test with KB, 2.02 µM in the test on MCF7, 2.1 µM in the test with SiHa and 2.2 µM in test [3]. Besides, the ΔTm with DNA was 4.5 °C.
As to `COc1cccc2c1C(=O)c1c(O)c3c(c(O)c1C2=O)C[C@@](O)(C(=O)CO)C[C@@H]3O[C@H]1C[C@H](N)[C@H](O)[C@H](C)O1` [DOXORUBICIN], the 50% growth inhibitory concentration (GI50) in the test with KB is 0.17 µM; in the test on A2780 it was 0.17 µM; in [2], 0.17 µM; in the test with COLO 205, 0.14 µM; in the test with MCF7, 0.18 µM; in the test with SiHa it was 0.18 µM. The GI50 in [3] came out at 0.11 µM.
With `CCOP(=O)(CCN1CCN(CCCOc2cc3c(cc2OC)C(=O)N2CCC[C@H]2C=N3)CC1)OCC`, the outcome in test [1] was Active. For the same compound, the ΔTm in the test on DNA turned out to be 9 °C.
For `CCOP(=O)(CCN1CCN(CCCCCOc2cc3c(cc2OC)C(=O)N2CCC[C@H]2C=N3)CC1)OCC`, the GI50 in [4] was 7.76 µM; with MOLT-4 it was 2.14 µM; in the test on K562, 2.34 µM; with KB it was 1.92 µM; in the test on A2780 it was 0.17 µM; in test [5], 10 µM. For the same compound, the GI50 in the test with A549 was 2.64 µM; in [6], 3.02 µM; in test [7] it was 1.95 µM; in test [8], 17.8 µM; in the test on SR, 1.38 µM; in the test on HL-60 it was 1.82 µM. Moreover, the GI50 in test [2] is 0.17 µM; in [9], 9.77 µM; in [10], 10 µM; in the test with PC-3, 1.98 µM; in the test with CCRF-CEM [12], 1.91 µM; in the test on COLO 205 it was 1.87 µM. The GI50 is 13.8 µM in test [14]; 2.01 µM in the test on MCF7; 5.62 µM in test [15]; 2.29 µM with RPMI-8226; 0.21 µM in the test on SiHa. Moreover, the CC50 in test [4] (setting [16]) is 81.3 µM; in the test on MOLT-4 (setting [16]), more than 100 µM; in the test on K562 (setting [16]) it was more than 100 µM; in [5] (setting [16]), 93.3 µM; in test [6] (setting [16]), 89.1 µM; in [7] (setting [16]) it was 100 µM. In addition, the CC50 in [8] (setting [16]) was 100 µM; with SR (setting [16]), 30.9 µM; with HL-60 (setting [16]), more than 100 µM; in test [9] (setting [16]) it was 95.5 µM; in test [10] (setting [16]) it was 100 µM; in the test with CCRF-CEM [11] it was more than 100 µM. The CC50 in test [14] (setting [16]) was 100 µM; in test [15] (setting [16]), 95.5 µM; in the test with RPMI-8226 (setting [16]), more than 100 µM. For the same compound, the TGI in test [4] (read-out: pTGI (converted)) was 30.2 µM; with MOLT-4 (read-out: pTGI (converted)) it was 6.31 µM; with K562 (read-out: pTGI) it was more than 100 µM; in [5] (read-out: pTGI (converted)), 46.8 µM; in test [6] (read-out: pTGI (converted)) it was 30.2 µM; in test [8] (read-out: pTGI (converted)), 63.1 µM. The TGI in the test with SR (read-out: pTGI (converted)) was 4.27 µM; in the test on HL-60 (read-out: pTGI (converted)) it was 8.32 µM; in [9] (read-out: pTGI (converted)), 53.7 µM; in test [10] (read-out: pTGI (converted)) it was 45.7 µM; in test [13], 12.3 µM; in test [14] (read-out: pTGI (converted)), 55 µM. In addition, in test [15] (read-out: pTGI (converted)), the TGI was 33.1 µM. Moreover, the outcome in test [1] was Active. The ΔTm in the test with DNA was found to be 7.2 °C.
`COc1cc2c(cc1OCCCN1CCN(C)CC1)N=C[C@@H]1CCCN1C2=O`: the ΔTm in the test on DNA was 6.9 °C.

For orientation: ΔTm means the change in melting temperature against a reference sample. One may read the GI50 as the concentration that inhibits growth by half. A low value points to more potent growth inhibition.
